# Key:
# [1] = Stability in 25 mM phosphate buffer assessed as hydrolysis half life at pH 7.3; type: physicochemical; conditions: for t1/2: buffer; for half-life: phosphate buffer
# CCRF-CEM [2] = test: (§1) Stability in human CEM cell extract assessed as hydrolysis half life at pH 6.9; type: ADME; conditions: ccrf-cem
# Serum = test: Stability in human serum assessed as hydrolysis half life at pH 6.8; type: ADME, cell-free
# Procedure, shortened: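 Human serum at 50%, diluted with phosphate buffered saline to pH 6.8. Triester conversion followed over time and hydrolysis half-life derived.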
# [3] = tested on: Human immunodeficiency virus 2; test: Antiviral activity against HIV2 ROD in human CEM cells; type: functional, organism-based, CCRF-CEM
# Procedure, shortened: (§2)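 CEM/0 cells at 4 × 10⁵ cells/mL infected with HIV-1 or HIV-2 (ROD, stocks from infected MT-4 supernatants) at ~100 CCID₅₀/mL, mixed 1:1 with serial compound dilutions. Giant cell formation scored microscopically after 4-5 days.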
# CCRF-CEM [4] = test: (§3) Cytotoxicity against human CEM cells; type: cell-based; conditions: ccrf-cem
# Procedure, shortened: (§4)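 Wild-type CEM cells exposed to test compound dilutions. Value reported as 50% cytotoxic concentration.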
# [5] = as §1; type: ADME, CCRF-CEM; conditions: CEM cell extract
# [6] = tested on: Human immunodeficiency virus 1; test: Antiviral activity against HIV1 in human CEM cells; type: functional, organism-based; conditions: Human immunodeficiency virus 1, CCRF-CEM; procedure, shortened: as §2
# [7] = tested on: Human immunodeficiency virus 2; test: Antiviral activity against HIV2 ROD in thymidine kinase deficient human CEM cells; type: functional, organism-based, CCRF-CEM
# Procedure, shortened: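 Thymidine kinase-deficient CEM/TK⁻ cells at 4 × 10⁵ cells/mL infected with HIV-2 ROD at ~100 CCID₅₀/mL, then mixed 1:1 with compound dilutions. Microscopic scoring of giant cell formation at 4-5 days. EC50 is the mean of two to three independent experiments.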
# [8] = as §3; type: cell-based, CCRF-CEM; conditions: CEM cells; procedure, shortened: as §4
# [9] = Human immunodeficiency virus 2, ROD, CCRF-CEM
Structure (SMILES),t1/2 [1] [h],t1/2 (CCRF-CEM [2]) [h],t1/2 (Serum) [h],EC50 ([3]; ccrf-cem) [µM],CC50 (CCRF-CEM [4]) [µM],half-life [1] [h],half-life [5] [h],EC50 [6] [µM],"EC50 [7, 9] [µM]","EC50 [3, 9] [µM]",CC50 [8] [µM],EC50 ([7]; ccrf-cem) [µM]
Cc1cn([C@H]2C=C[C@@H](COP3(=O)OCc4cc(CCC(=O)N[C@@H](C)C(=O)OCc5ccccc5)ccc4O3)O2)c(=O)[nH]c1=O (stereo in doubt; form 1),4.5,0.5,4.4,0.3,48,–,–,–,–,–,–,–
COC(=O)[C@@H](C)NC(=O)CCc1ccc2c(c1)COP(=O)(OC[C@@H]1C=C[C@H](n3cc(C)c(=O)[nH]c3=O)O1)O2 (some centres not stated),–,–,–,–,–,5,6.2,0.4,4.2,0.4,61,–
COC(=O)CNC(=O)CCc1ccc2c(c1)COP(=O)(OC[C@@H]1C=C[C@H](n3cc(C)c(=O)[nH]c3=O)O1)O2 (some centres not stated),–,–,–,–,–,6.5,4.5,2,4,1.6,220,–
COC(=O)[C@H](C)NC(=O)CCc1ccc2c(c1)COP(=O)(OC[C@@H]1C=C[C@H](n3cc(C)c(=O)[nH]c3=O)O1)O2 (some centres not stated),–,–,–,–,–,6.4,1.1,0.8,2.5,0.7,152,–
Cc1cn([C@H]2C=C[C@@H](COP3(=O)OCc4cc(CCC(=O)N[C@@H](C)C(=O)OCc5ccccc5)ccc4O3)O2)c(=O)[nH]c1=O (stereo in doubt; form 3),–,–,–,–,23,6.4,–,0.3,–,0.4,–,0.3
Cc1cn([C@H]2C=C[C@@H](COP3(=O)OCc4cc(CCC(=O)N5CCC[C@H]5C(=O)OCc5ccccc5)ccc4O3)O2)c(=O)[nH]c1=O (some centres not stated),–,–,–,–,–,6.1,0.4,0.7,21,1.1,46,–
Cc1cn([C@H]2C=C[C@@H](COP3(=O)OCc4cc(CCC(=O)O)ccc4O3)O2)c(=O)[nH]c1=O (some centres not stated),–,–,–,–,–,13,–,0.14,50,0.8,74,–
Cc1cn([C@H]2C=C[C@@H](CO)O2)c(=O)[nH]c1=O [STAVUDINE],–,–,–,–,–,–,–,0.48,47.5,0.63,234,–
COC(=O)[C@@H]1CCCN1C(=O)CCc1ccc2c(c1)COP(=O)(OC[C@@H]1C=C[C@H](n3cc(C)c(=O)[nH]c3=O)O1)O2 (some centres not stated),–,–,–,–,–,7.9,1.1,1.3,2.8,1.6,182,–
Cc1cn([C@H]2C=C[C@@H](COP3(=O)OCc4cc(CCC(=O)N[C@@H](C)C(=O)O)ccc4O3)O2)c(=O)[nH]c1=O (some centres not stated),–,–,–,–,–,12,7,0.5,4.1,0.4,77,–
Cc1cn([C@H]2C=C[C@@H](COP3(=O)OCc4cc(CCC(=O)N[C@@H](C)C(=O)OCc5ccccc5)ccc4O3)O2)c(=O)[nH]c1=O (stereo in doubt; form 2),8.8,–,1.3,–,61,–,0.5,–,–,–,–,1
Cc1cn([C@H]2C=C[C@@H](COP3(=O)OCc4cc(CCC(=O)NCC(=O)OCc5ccccc5)ccc4O3)O2)c(=O)[nH]c1=O (some centres not stated),–,–,–,–,–,6.2,4.8,0.31,0.4,0.47,75,–
Cc1cn([C@H]2C=C[C@@H](COP3(=O)OCc4cc(CCC(=O)N[C@@H](C)C(=O)OC(C)(C)C)ccc4O3)O2)c(=O)[nH]c1=O (some centres not stated),–,–,–,–,–,5.7,6.8,0.3,3.8,0.4,53,–
